ChEMBL document CHEMBL1127082, “3,4-Dihydroxychalcones as potent 5-lipoxygenase and cyclooxygenase inhibitors” (J Med Chem, 1993)

Key:
[1] = molecular target: T1, Polyunsaturated fatty acid 5-lipoxygenase (Rattus norvegicus, UniProt P12527); assay: In vitro inhibition against 5-lipoxygenase in RBL-1 cells was determined; type: cell-based
T1 sequence (P12527 whole entry): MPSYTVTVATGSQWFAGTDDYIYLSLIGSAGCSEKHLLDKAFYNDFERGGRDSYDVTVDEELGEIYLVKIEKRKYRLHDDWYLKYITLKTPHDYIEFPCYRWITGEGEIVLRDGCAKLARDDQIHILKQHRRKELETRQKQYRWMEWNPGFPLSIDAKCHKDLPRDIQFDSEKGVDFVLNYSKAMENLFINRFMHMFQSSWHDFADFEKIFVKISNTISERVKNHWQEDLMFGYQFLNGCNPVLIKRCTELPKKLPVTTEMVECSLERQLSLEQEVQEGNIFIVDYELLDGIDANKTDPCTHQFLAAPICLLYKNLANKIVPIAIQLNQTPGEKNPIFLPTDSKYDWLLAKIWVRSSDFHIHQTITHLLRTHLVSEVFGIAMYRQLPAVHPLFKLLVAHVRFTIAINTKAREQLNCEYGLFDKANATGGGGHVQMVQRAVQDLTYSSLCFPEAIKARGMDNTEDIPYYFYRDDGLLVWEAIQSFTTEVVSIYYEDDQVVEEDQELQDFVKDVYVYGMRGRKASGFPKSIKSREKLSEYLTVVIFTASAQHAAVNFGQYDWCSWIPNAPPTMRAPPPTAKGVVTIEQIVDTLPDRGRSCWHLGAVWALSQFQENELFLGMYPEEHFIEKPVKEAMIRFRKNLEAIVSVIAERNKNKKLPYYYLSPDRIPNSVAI

[2] = Inhibition of Prostaglandin G/H synthase activity in sheep seminal vesicle was determined; type: tissue-based, Ovis aries
Procedure, shortened: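 Sheep seminal vesicle microsomes (32 μg protein) were incubated with [14C]arachidonic acid (0.1 μCi/mL) in pH 7.4 phosphate buffer containing glutathione, epinephrine and EDTA for 10 min at 37 °C. Substrate was removed by two hexane/EtOAc extractions, and aqueous-phase radioactivity was counted by scintillation.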

Rattus norvegicus = species: Rattus norvegicus; assay: Inhibition of lipid peroxidation in rat liver microsomes at 1 uM; type: functional
[3] = molecular target: Prostaglandin G/H synthase 1 (Ovis aries) (UniProt P05979); assay: Inhibition of Prostaglandin G/H synthase activity in sheep seminal vesicle was determined; set-up: concentration or dose not given beside the values; conditions: concentration not given here
Mus musculus = assay: Inhibition of arachidonic acid induced mouse ear edema at 30 ug/ear; type: functional
Procedure, shortened: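 Male ICR mice (25–28 g), 4–8 per group, received the compound topically in acetone, then 1 mg arachidonic acid on the inner surface of one ear. After 1 h, swelling was taken as the weight difference between challenged and unchallenged ears. Inhibition = (C−T)/C × 100; mean ± SE; Student's t test.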

[4] = molecular target: Prostaglandin G/H synthase 1 (Ovis aries) (UniProt P05979); assay: Inhibition of Prostaglandin G/H synthase activity in sheep seminal vesicle was determined at 100 uM
[5] = molecular target: Prostaglandin G/H synthase 1 (Ovis aries) (UniProt P05979); assay: Inhibition of Prostaglandin G/H synthase activity in sheep seminal vesicle was determined 100 uM
[6] = molecular target: Prostaglandin G/H synthase 1 (Ovis aries) (UniProt P05979); assay: as above; remark: listed apart in the source

Prostaglandin G/H synthase 1 (Ovis aries), sequence (P05979 whole entry, looked up): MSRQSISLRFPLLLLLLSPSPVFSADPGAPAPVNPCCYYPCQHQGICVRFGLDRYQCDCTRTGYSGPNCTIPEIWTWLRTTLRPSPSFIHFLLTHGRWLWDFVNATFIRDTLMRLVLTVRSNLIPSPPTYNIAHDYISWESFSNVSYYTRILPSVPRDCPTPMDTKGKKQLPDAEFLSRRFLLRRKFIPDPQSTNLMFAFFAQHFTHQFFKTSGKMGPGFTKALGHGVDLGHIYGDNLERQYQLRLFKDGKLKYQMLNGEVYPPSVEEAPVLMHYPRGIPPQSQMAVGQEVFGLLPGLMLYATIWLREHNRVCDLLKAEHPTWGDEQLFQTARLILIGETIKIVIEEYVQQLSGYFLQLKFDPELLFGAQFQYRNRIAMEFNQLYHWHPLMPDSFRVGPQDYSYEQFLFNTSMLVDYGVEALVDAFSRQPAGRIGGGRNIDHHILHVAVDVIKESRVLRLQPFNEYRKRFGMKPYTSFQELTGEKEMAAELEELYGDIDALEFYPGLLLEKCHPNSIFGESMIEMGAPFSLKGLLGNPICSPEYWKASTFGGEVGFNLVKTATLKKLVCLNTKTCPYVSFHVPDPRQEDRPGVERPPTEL

Row | SMILES | IC50 [1] [µM] | IC50 [2] [µM] | also measured
1 | COc1cccc(C(=O)/C=C/c2ccc(O)c(O)c2)c1 | 0.0065 | 15 | –
2 | CC(Cc1ccc(O)c(O)c1)C(C)Cc1ccc(O)c(O)c1 (centres undefined) [NORDIHYDROGUAIARETIC ACID] | – | 210 | –
3 | Cc1ccc(C(=O)/C=C/c2ccc(O)c(O)c2)cc1 | 0.076 | 210 | –
4 | COc1ccc(C(=O)/C=C/c2ccc(O)c(OC)c2)cc1 | 12 | – | inhibition (Rattus norvegicus): 2.3%; inhibition [3]: -7.3%
5 | COc1ccc(OC)c(C(=O)/C=C/c2ccc(O)c(O)c2)c1 | – | 9.2 | –
6 | Cc1ccc(C(=O)/C=C/c2ccc(O)c(O)c2)c(C)c1 | 0.017 | 41 | –
7 | COc1ccc2c(c1)c(CC(=O)O)c(C)n2C(=O)c1ccc(Cl)cc1 [INDOMETHACIN] | – | 0.8 | Inhibition (Mus musculus): 4.8%
8 | O=C(/C=C/c1ccc(O)cc1)c1c(O)cc(O)cc1O | – | – | inhibition (Rattus norvegicus): 8%; inhibition [3]: 3.1%
9 | COc1ccc(OC(C)C)cc1C(=O)/C=C/c1ccc(O)c(O)c1 | 0.014 | 60 | Inhibition (Mus musculus): 34%
10 | CC(C)Oc1ccc(C(=O)/C=C/c2ccc(O)c(O)c2)cc1 | 0.041 | – | inhibition [4]: 11%
11 | O=C(/C=C/c1ccccc1)c1ccc(O)cc1 | – | – | inhibition [5]: 20%; inhibition (Rattus norvegicus): 5%
12 | O=C(/C=C/c1ccc(O)c(O)c1)c1ccccc1O | 0.023 | – | inhibition (Rattus norvegicus): 45%; IC50 [6]: 44 µM
13 | O=C(/C=C/c1ccc(O)cc1)c1ccc(O)cc1O [ISOLIQUIRITIGENIN] | 35 | – | inhibition (Rattus norvegicus): 9%
14 | O=C(/C=C/c1ccc(O)c(O)c1)c1ccc([N+](=O)[O-])cc1 | 0.023 | – | inhibition [3]: 5%
15 | COc1ccc(C(=O)/C=C/c2ccc(O)c(O)c2)c(OC)c1 | 0.01 | 160 | –
16 | O=C(/C=C/c1ccc(O)c(O)c1)c1ccccc1Cl | 0.092 | – | IC50 [6]: 71 µM
17 | O=C(/C=C/c1ccc(O)cc1)c1ccccc1O | – | 390 | inhibition (Rattus norvegicus): 6%
18 | COc1cc(C(=O)/C=C/c2ccc(O)c(O)c2)ccc1O | 0.009 | – | inhibition [4]: 14%
19 | Cc1cc(C)c(C(=O)/C=C/c2ccc(O)c(O)c2)c(C)c1 | 0.4 | 280 | –
20 | O=C(/C=C/c1ccc(O)c(O)c1)c1cccc(O)c1 | 0.0042 | 140 | inhibition (Rattus norvegicus): 24%
21 | CCOc1ccc(OCC)c(C(=O)/C=C/c2ccc(O)c(O)c2)c1 | 0.0024 | 24 | Inhibition (Mus musculus): -18%
22 | CC(C)c1ccc(O)c(C(=O)/C=C/c2ccc(O)c(O)c2)c1 | 0.004 | 37 | Inhibition (Mus musculus): 16%
23 | O=C(/C=C/c1ccccc1)c1c(O)cc(O)cc1O [2',4',6-TRIHYDROXYCHALCONE] | – | – | inhibition (Rattus norvegicus): 9%; inhibition [3]: 6.9%
24 | COc1cccc(OC)c1C(=O)/C=C/c1ccc(O)c(O)c1 | 0.37 | – | inhibition [4]: 15%
25 | O=C(/C=C/c1ccccc1)c1ccc(O)cc1O [2',4'-DIHYDROXYCHALCONE] | – | 280 | inhibition (Rattus norvegicus): 5%
26 | O=C1CCN(c2ccccc2)N1 [PHENIDONE] | – | 80 | Inhibition (Mus musculus): 24.6%

Row | SMILES | IC50 [1] [µM] | IC50 [2] [µM] | also measured
27 | COc1ccc(C(=O)/C=C/c2ccc(O)c(O)c2)cc1 | 0.02 | 490 | –
28 | Cc1ccc(O)c(C(=O)/C=C/c2ccc(O)c(O)c2)c1 | 0.039 | 120 | –
29 | O=C(/C=C/c1ccc(O)c(O)c1)c1ccc(O)cc1 | – | 320 | inhibition (Rattus norvegicus): 36%
30 | COc1ccc(C)cc1C(=O)/C=C/c1ccc(O)c(O)c1 | 0.024 | 30 | Inhibition (Mus musculus): 47%
31 | COc1ccc(C(=O)/C=C/c2ccc(O)c(O)c2)c(O)c1 [CALYTHROPSIN] | – | 65 | –
32 | CN(C)c1cccc(C(=O)/C=C/c2ccc(O)c(O)c2)c1 | 0.0098 | 41 | –
33 | O=C(/C=C/c1ccc(O)c(O)c1)c1c(O)cc(O)cc1O [3,4,2',4',6'-PENTAHYDROXYCHALCONE] | 0.14 | – | inhibition [5]: 11%; inhibition (Rattus norvegicus): 18%
34 | COc1ccccc1C(=O)/C=C/c1ccc(O)c(O)c1 | 0.027 | 13 | –
35 | Cc1ccc(C)c(C(=O)/C=C/c2ccc(O)c(O)c2)c1 | 0.016 | 44 | –
36 | CCOc1ccc(OC)c(C(=O)/C=C/c2ccc(O)c(O)c2)c1 | 0.0038 | 26 | –
37 | O=C(/C=C/c1ccc(O)c(O)c1)c1ccccc1 | 0.043 | 34 | inhibition (Rattus norvegicus): 44%
38 | COc1ccc(C(=O)/C=C/c2ccc(O)c(O)c2)cc1OC | 0.018 | 140 | –
39 | CCOc1ccc(O)c(C(=O)/C=C/c2ccc(O)c(O)c2)c1 | 0.0053 | 130 | Inhibition (Mus musculus): 42%
40 | CN(C)c1ccc(C(=O)/C=C/c2ccc(O)c(O)c2)cc1 | 0.0047 | 810 | –
41 | COc1cc(/C=C/C(=O)c2ccccc2O)ccc1O | – | – | inhibition (Rattus norvegicus): 14%; IC50 [6]: 63 µM
42 | O=C(/C=C/c1ccc(O)c(O)c1)c1ccc(Cl)cc1 | 0.0085 | 1400 | –
43 | Oc1c(Cc2ccccc2)ccc2ccccc12 | 0.0069 | 24 | Inhibition (Mus musculus): 67%
44 | CC(C)Oc1ccc(O)c(C(=O)/C=C/c2ccc(O)c(O)c2)c1 | 0.011 | 140 | –
45 | O=C(/C=C/c1ccc(O)c(O)c1)c1ccc(O)cc1O [BUTEIN] | 0.0046 | – | inhibition (Rattus norvegicus): 40%; IC50 [6]: 120 µM
46 | CCCCOc1ccc(O)c(C(=O)/C=C/c2ccc(O)c(O)c2)c1 | 1 | – | Inhibition (Mus musculus): 33%; inhibition [4]: 4.2%
47 | O=C(/C=C/c1ccc(O)c(O)c1)c1cc(O)ccc1O | 0.064 | 170 | –
48 | COc1cc(/C=C/C(=O)c2ccc(Cl)cc2)ccc1O | 8.9 | 41 | –
49 | CCOc1ccc(OC)cc1C(=O)/C=C/c1ccc(O)c(O)c1 | 0.027 | 2 | –
50 | COc1cc(C(=O)/C=C/c2ccc(O)c(O)c2)cc(OC)c1OC | 0.016 | – | inhibition [4]: 13%
51 | O=C(/C=C/c1ccc(O)c(O)c1)c1ccccc1C(F)(F)F | 0.058 | 230 | –
52 | Cc1cccc(C(=O)/C=C/c2ccc(O)c(O)c2)c1 | 0.027 | 71 | –
